Holding throughout (format): functional
The nature of experiment [1]: Selectivity index is the […] between the IC50 values in the aggregation and contraction assays. In a few lines:
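Index for τ-receptor computed as […] between IC50 in rabbit PRP aggregation (2.5×10^-6 M U-46619) and IC50 for relaxing rabbit aorta contracted by 3×10^-8 M U-46619.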

The species named for experiment [2] is Oryctolagus cuniculus. Kind of experiment: Tested for the concentration that causes 50% relaxation when contraction in rabbit aorta was induced by 3 x 10 E -8 M of U-46619. In a few lines:
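Rabbit thoracic aorta strips held at 37 °C in oxygenated (95% O2/5% CO2) bicarbonate salt solution with dextrose, resting tension 1.5 g, equilibrated 1 h. Isometric tension recorded via force transducer. Once contraction to 3×10^-8 M U-46619 plateaued, compound added cumulatively. Concentration giving 50% relaxation of maximal U-46619-induced tension change obtained by regression of concentration–relaxation curve.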

For experiment [3], the species on record is Oryctolagus cuniculus. Put plainly: Tested for the concentration that cause 50% inhibition of the maximum aggregation with rabbit platelet-rich plasma induced by 2.5 x 10 E -6 M of U-46619. The gist of the method:
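Rabbit blood drawn from carotid artery into 3.18% trisodium citrate (1/10 volume). PRP from 300 g spin for 15 min; PPP from 1000g spin for 20 min, used as 100% transmission reference. PRP warmed 2 min at 37 °C, compound or vehicle added, 2 min later 2.5×10^-6 M U-46619. Turbidimetric (Born) aggregometry; IC50 as 50% inhibition of maximum aggregation.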

Structures are written as SMILES. Bounds are passed on as bounds.

In turn, `COc1ccc(S(=O)(=O)NCCCCc2cc(C(=O)O)c3ccc(C(C)C)ccc2-3)cc1` registered a Selectivity index in experiment [1] above 233. In addition, the IC50 was 430 nM in the experiment listed under Oryctolagus cuniculus [2] and above 100 µM in the experiment filed under Oryctolagus cuniculus [3].
`CC(C)c1ccc2c(CCCNS(=O)(=O)c3ccccc3)cc(C(=O)O)c-2cc1` gave a Selectivity index in experiment [1] above 7. Besides, the IC50 in the experiment listed under Oryctolagus cuniculus [2] was 14000 nM; in the experiment filed under Oryctolagus cuniculus [3], above 100 µM.
The like results for `CC(C)c1ccc2c(/C=C/C(=O)O)cc(CCCCNS(=O)(=O)c3ccccc3)c-2cc1` were, in that order, above 6, 16000 nM and above 100 µM.
The like results for `CC(C)c1ccc2c(CCCCNS(=O)(=O)c3ccc(Cl)cc3)cc(S(=O)(=O)O)c-2cc1` were, in that order, 378, 23 nM and 8.7 µM.
`CC(C)c1ccc2c(CCCCCNS(=O)(=O)c3ccccc3)cc(C(=O)O)c-2cc1` returned a Selectivity index in experiment [1] above 29. Further, the concentration for half-maximal inhibition (IC50) in the experiment filed under Oryctolagus cuniculus [2] was 3400 nM; in the experiment filed under Oryctolagus cuniculus [3], above 100 µM.
On the same counts, the results for `CC(C)c1ccc2c(CCCCNS(=O)(=O)c3ccc(Cl)cc3)cc(C(=O)O)c-2cc1` are above 667, 150 nM and above 100 µM.
The like results for `CC(C)c1ccc2c(CCCCNS(=O)(=O)c3ccccc3)cc(CC(=O)O)c-2cc1` were, in that order, above 33, 3000 nM and above 100 µM.
On to `O=C(O)COc1ccc(CCNS(=O)(=O)c2ccccc2)cc1` [SULOTROBAN], for which the Selectivity index in experiment [1] is 5. The IC50 came out at 1300 nM in the experiment filed under Oryctolagus cuniculus [2] and 7.1 µM in the experiment filed under Oryctolagus cuniculus [3].
As for `CC(C)c1ccc2c(CCCCNS(=O)(=O)c3ccccc3)cc(C(=O)O)c-2cc1`, in experiment [1], the Selectivity index was above 63. Besides, the IC50 is 1600 nM in the experiment filed under Oryctolagus cuniculus [2] and above 100 µM in the experiment filed under Oryctolagus cuniculus [3].
On the same counts, the results for `COc1ccc(S(=O)(=O)NCCCCc2cc(S(=O)(=O)O)c3ccc(C(C)C)ccc2-3)cc1` are 660, 97 nM and 64 µM.
The like results for `CC(C)c1ccc2c(CCCCNS(=O)(=O)c3ccccc3)cc(S(=O)(=O)O)c-2cc1` were, in that order, above 91, 1100 nM and above 100 µM.
`CC(C)c1ccc2c(CCNS(=O)(=O)c3ccccc3)cc(C(=O)O)c-2cc1` returned a Selectivity index in experiment [1] above 7. Moreover, the results for the IC50 in the experiment filed under Oryctolagus cuniculus [2] and in the experiment listed under Oryctolagus cuniculus [3] were 14000 nM and above 100 µM, respectively.

For orientation: IC50 means the concentration that inhibits the measured activity by half.

Values taken from ChEMBL document CHEMBL1124891, “Azulene derivatives: new non-prostanoid thromboxane A2 receptor antagonists” (J Med Chem, 1990).
